Source: ChEMBL document CHEMBL1136934, “Synthesis of some novel organic nitrates and comparative in vitro study of their vasodilator profile” (J Med Chem, 2009)

How the values were obtained:
Aorta [1] = assay: Ratio of EC50 for vasodilatory activity in Wistar rat endothelium-denuded thoracic aortic ring in presence of chloral hydrate to EC50 for vasodilatory activity in Wistar rat endothelium-denuded thoracic aortic ring; type: functional
Aorta [2] = assay: Vasodilatory activity in Wistar rat endothelium-denuded thoracic aortic ring assessed as inhibition of phenylephrine-induced contraction drug treated 30 mins after ALDH2 inhibitor benomyl treatment; type: functional, tissue-based; conditions: 0.5 h
Aorta [3] = assay: Vasodilatory activity in Wistar rat endothelium-denuded thoracic aortic ring assessed as inhibition of phenylephrine-induced contraction drug treated 30 mins after 1 uM soluble guanylate cyclase heme site inhibitor ODQ treatment; type: functional, tissue-based; conditions: 0.5 h
Aorta [4] = assay: Vasodilatory activity in Wistar rat endothelium-denuded thoracic aortic ring assessed as inhibition of phenylephrine-induced contraction; type: functional, tissue-based
Outline: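 Endothelium removed from rat aorta; three helically cut strips per aorta. Once agonist contraction plateaued, cumulative vasodilator concentrations were added. EC50 (µM) given as mean ± SE, n = 3-15.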

Aorta [5] = assay: Ratio of EC50 for vasodilatory activity in Wistar rat endothelium-denuded thoracic aortic ring in presence of benomyl to EC50 for vasodilatory activity in Wistar rat endothelium-denuded thoracic aortic ring; type: functional
Aorta [6] = assay: Vasodilatory activity in Wistar rat endothelium-denuded cross tolerant thoracic aortic ring assessed as inhibition of phenylephrine-induced contraction preincubated with 0.55 mM GTN for 1 hr followed by washing; type: functional, tissue-based
Outline: (§1)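 Endothelium-denuded helical rat aortic strips. After 1 h equilibration, strips were incubated in 0.55 mM GTN for 1 h, then washed extensively for 1 h. Cumulative concentration-response curves were then run on contracted strips. EC50 (µM, mean ± SE, n = 3-15) was compared with untreated strips.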

Aorta [7] = assay: Ratio of EC50 for vasodilatory activity in Wistar rat endothelium-denuded cross tolerant thoracic aortic ring preincubated with 0.55 mM GTN for 1 hr followed by washing to EC50 for vasodilatory activity in Wistar rat endothelium-denuded thoracic aortic ring; type: functional; outline: as §1
Aorta [8] = assay: Vasodilatory activity in Wistar rat endothelium-denuded thoracic aortic ring assessed as inhibition of phenylephrine-induced contraction drug treated 30 mins after ALDH2 inhibitor chloral hydrate treatment; type: functional, tissue-based; conditions: 0.5 h

SMILES | Ratio EC50 (Aorta [1]) | EC50 (Aorta [2]) [µM] | EC50 (Aorta [3]) [µM] | EC50 (Aorta [4]) [µM] | Ratio EC50 (Aorta [5]) | EC50 (Aorta [6]) [µM] | Ratio EC50 (Aorta [7]) | EC50 (Aorta [8]) [µM]
O=[N+]([O-])OCC(CO[N+](=O)[O-])O[N+](=O)[O-] [NITROGLYCERIN] | 32 | 0.42 | > 100 | 0.029 | 14 | 4.4 | 152 | 0.94
O=[N+]([O-])OC[C@@H](Cc1ccccc1)O[N+](=O)[O-] | 19 | 0.63 | > 100 | 0.063 | 10 | 6.4 | 102 | 1.2
O=[N+]([O-])OCCCCc1ccccc1 | 7.3 | 0.51 | 66 | 0.15 | 3.4 | 4.5 | 30 | 1.1
O=[N+]([O-])OC[C@H](Cc1ccccc1)O[N+](=O)[O-] | 20 | 0.6 | > 100 | 0.061 | 9.8 | 6.1 | 100 | 1.2
O=[N+]([O-])OCCCc1ccccc1 | 19 | 1.5 | > 100 | 0.16 | 9.4 | 20 | 125 | 3
O=[N+]([O-])OC[C@H](CCc1ccccc1)O[N+](=O)[O-] | 7.6 | 0.16 | 30 | 0.049 | 3.3 | 2.4 | 49 | 0.37
O=[N+]([O-])OC[C@@H](CCc1ccccc1)O[N+](=O)[O-] | 5.5 | 0.12 | 29 | 0.049 | 2.4 | 1.6 | 33 | 0.27
